Among the data in ChEMBL document CHEMBL3390837, “Bridged tetrahydroisoquinolines as selective NADPH oxidase 2 (Nox2) inhibitors” (Medchemcomm, 2013) are inhibition, Activity and IC50 values, retold here.

Series [1] has as its target T1, NADPH oxidase 2 (Homo sapiens) (UniProt P04839).
T1 sequence (whole entry): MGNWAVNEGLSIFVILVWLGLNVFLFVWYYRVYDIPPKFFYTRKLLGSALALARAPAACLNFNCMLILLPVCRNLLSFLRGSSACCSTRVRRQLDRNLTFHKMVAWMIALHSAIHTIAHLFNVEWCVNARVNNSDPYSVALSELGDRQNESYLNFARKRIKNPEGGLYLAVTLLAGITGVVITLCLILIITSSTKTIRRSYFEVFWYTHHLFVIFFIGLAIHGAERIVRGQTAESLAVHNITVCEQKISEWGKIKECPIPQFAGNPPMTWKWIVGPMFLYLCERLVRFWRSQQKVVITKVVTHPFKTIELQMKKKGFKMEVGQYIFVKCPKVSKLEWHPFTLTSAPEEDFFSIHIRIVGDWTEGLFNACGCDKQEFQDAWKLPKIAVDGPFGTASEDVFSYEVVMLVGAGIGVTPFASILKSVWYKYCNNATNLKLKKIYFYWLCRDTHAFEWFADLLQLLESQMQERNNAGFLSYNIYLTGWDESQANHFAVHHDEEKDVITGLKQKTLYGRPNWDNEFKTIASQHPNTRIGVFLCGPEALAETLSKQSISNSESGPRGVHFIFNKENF
Description: Inhibition of full length human NOX2 transfected in COS 22 cells assessed as inhibition of lithium dodecyl sulphate-stimulated ROS generation at 6.3 uM preincubated for 15 mins followed by lithium dodecyl sulphate challenge by cell-free assay in presence of NADPH. The method, boiled down:
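COS-Nox2 lysate (freeze/thaw ×5, needle passage, 1000 × g spin, kept near 0 °C) at 5 × 10⁵ cell equivalents/well in 65 mM sodium phosphate pH 7.0 with 1 mM EGTA, 10 µM FAD, 1 mM MgCl₂, 2 mM NaN₃, 0.2 mM cytochrome c; superoxide from initial 10-min linear rate of SOD-inhibitable cytochrome c reduction at 550 nm (21.1 mM⁻¹ cm⁻¹).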

Series [2] in a line: Cytotoxicity against african green monkey COS7 cells expressing human p22phox assessed as cell viability at 25 to 50 uM after 15 mins by luminogenic assay. The class given is cell-based. The conditions noted are these: chlorocebus aethiops, cos-7, 0.25 h. The method, boiled down: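 COS-22 cells plated at 2.5 x 10³ cells/well in OPTIMEM, exposed 15 min to compounds at various concentrations; dead-cell protease release read with luminogenic AAF peptide substrate, signal before and after digitonin used to derive % dead; reported as % live cells (100 − % dead) per well.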

Series [3] deals with T2, NADPH oxidase 1 (Homo sapiens, UniProt Q9Y5S8).
T2 sequence (Q9Y5S8 whole entry): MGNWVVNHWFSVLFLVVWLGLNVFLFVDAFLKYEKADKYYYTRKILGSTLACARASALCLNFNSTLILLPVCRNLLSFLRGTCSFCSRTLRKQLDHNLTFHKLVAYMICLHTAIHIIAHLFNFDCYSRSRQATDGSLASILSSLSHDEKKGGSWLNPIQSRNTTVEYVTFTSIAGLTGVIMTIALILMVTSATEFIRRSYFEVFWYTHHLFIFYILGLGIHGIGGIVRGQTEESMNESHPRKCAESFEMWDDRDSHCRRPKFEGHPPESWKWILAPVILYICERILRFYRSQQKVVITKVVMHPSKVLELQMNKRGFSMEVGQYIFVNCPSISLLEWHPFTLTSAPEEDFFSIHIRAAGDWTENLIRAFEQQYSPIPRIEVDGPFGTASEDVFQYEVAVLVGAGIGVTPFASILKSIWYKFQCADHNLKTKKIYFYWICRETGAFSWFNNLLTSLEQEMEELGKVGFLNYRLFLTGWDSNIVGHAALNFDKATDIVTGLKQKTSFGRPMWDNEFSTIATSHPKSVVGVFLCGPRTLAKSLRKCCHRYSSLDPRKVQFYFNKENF
Put plainly: Inhibition of full length human NOX1 transfected in COS 22 cells assessed as inhibition of constitutive ROS generation by chemiluminescence assay. The conditions noted are these: read-out: IC50.

Calls of active or inactive are those of the source. No cut-off for these calls is given here.

As usually defined, the IC50 is the concentration that inhibits the measured activity by half. For the compound `C=C(C)C[C@@H]1N[C@H]2CC(C)(C)[C@@H]1c1c(Br)cccc12` (racemic), the inhibition result in series [1] was “Active”. In addition, the Activity entry in series [2] is reported as “Non-toxic”. Also, the concentration for half-maximal inhibition (IC50) in series [3] was 31 µM.
